The subject of test [1] is non-small-cell lung cancer cell lines (Homo sapiens). Put plainly: Inhibitory activity against non-small-cell lung cancer cell lines. The settings on record: Homo sapiens.
A further test has as its system Breast carcinoma cell. Kind of test: Inhibitory activity against breast cell line. Format: functional, cell-based. The settings on record: Homo sapiens, Breast carcinoma cell.
A further test concerns Colon cell. Kind of test: Inhibitory activity against Colon cell line. Type of test: functional, cell-based. The note with it: Homo sapiens, Colon cell.
Test [2] concerns NCI-60 human tumor cell line panel (Homo sapiens). Kind of test: Mean averaged concentration for total growth inhibition, which signifies cytostatic effect.
The subject of another test is CNS cell. Put plainly: Inhibitory activity against CNS cell line. Format: functional, cell-based. The note with it: Homo sapiens, CNS cell.
The subject of another test is Ovarian carcinoma cell. Kind of test: Inhibitory activity against ovarian cell line. The note with it: Homo sapiens, Ovarian carcinoma cell. Format: functional, cell-based.
The test system of test [3] is Panel leukemia (Carcinoma cell lines). Kind of test: Inhibitory activity against leukemia cell line. The note with it: Homo sapiens, Panel leukemia (Carcinoma cell lines). Type of test: functional, cell-based.
The next test deals with Melanoma cell. Kind of test: Inhibitory activity against melanoma cell line. Format: functional, cell-based. The settings on record: Homo sapiens, Melanoma cell.
The subject of another test is Prostate cell. Put plainly: Inhibitory activity against prostate cell line. Type of test: functional, cell-based. The note with it: Homo sapiens, Prostate cell.
A further test relates to 3Y1 cell line. Put plainly: Cytotoxicity in 3Y1 cells. Format: functional, Rattus norvegicus. Further details: unit not given here. A digest of the protocol: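 Rat normal fibroblast 3Y1 cells grown in Dulbecco's modified MEM with 10% fetal calf serum, 5% CO2, humidified. Exponentially growing cells exposed to compounds for 24 h. Relative cell number = cell number at 24 h per initial cell number at 0 h × 100; DNA content distribution read by laser scanning cytometry.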

The subject of test [4] is NCI-60 human tumor cell line panel (Homo sapiens). Put plainly: Mean concentration causing inhibition of cell growth in the NCI-60 human tumor cell line panel. The note with it: Homo sapiens, NCI-60 panel.
The test system of a further test is Renal cell. Kind of test: Inhibitory activity against renal cell line. Format: functional, cell-based. The settings on record: Homo sapiens, Renal cell.
The test system of test [5] is NCI-60 human tumor cell line panel (Homo sapiens). Kind of test: Cytostatic effect in NCI-60 human tumor cell lines. Also noted: unit not given here.

This is an account of results in ChEMBL document CHEMBL1132918, “Synthesis and evaluation of tryprostatin B and demethoxyfumitremorgin C analogues” (J Med Chem, 2000).

Each structure is given as a SMILES string. Where only a bound is given, the exact number is not on record here.

As a reminder, the IC50 is the concentration needed to halve the response being measured. What is called GI50 is the concentration that inhibits growth by half. Take `COc1cc(CN2C(=O)[C@@H]3CCCN3C(=O)[C@@H]2Cc2c[nH]c3ccccc23)cc(OC)c1O`: the IC50 is 87.1 µM in test [1]; 95.5 µM in the test on Breast carcinoma cell; 87.1 µM with Colon cell; more than 100 µM with CNS cell; more than 100 µM with Ovarian carcinoma cell; 64.6 µM in test [3]. The IC50 is 95.5 µM in the test on Melanoma cell, more than 100 µM in the test with Prostate cell and more than 100 µM with Renal cell. This compound also showed a TGI in [2] of more than -4. For the same compound, the LC50 in the test with 3Y1 cell line was more than -4. This compound gave a GI50 in [4] of 91.2 µM.

`COc1cc([C@@H]2c3[nH]c4ccccc4c3C[C@H]3C(=O)N4CCC[C@H]4C(=O)N23)cc(OC)c1O`: the IC50 (in test [1]; in the test with Breast carcinoma cell; with Colon cell; in the test with CNS cell; in the test with Ovarian carcinoma cell; in test [3]) was more than 100 µM in each case. Further, the IC50 in the test on Melanoma cell, in the test on Prostate cell and in the test on Renal cell was more than 100 µM throughout. In test [5], the TGI is listed as more than -4. The compound also gave an LC50 in the test with 3Y1 cell line of more than -4. Further, in test [4], the GI50 was more than 100 µM.

Turning to `COc1cc([C@H]2c3[nH]c4ccccc4c3C[C@H]3C(=O)N4CCC[C@H]4C(=O)N23)cc(OC)c1O`, the IC50 in test [1] is 40.7 µM; in the test on Breast carcinoma cell it was 46.8 µM; with Colon cell it was 89.1 µM; in the test on CNS cell it was 33.1 µM; in the test with Ovarian carcinoma cell it was 39.8 µM; in test [3], 100 µM. In addition, the figures for the IC50 with Melanoma cell, in the test on Prostate cell and in the test on Renal cell were 55 µM, 66.1 µM and 44.7 µM, respectively. Further, the TGI in test [5] is more than -4.03. Moreover, the LC50 in the test with 3Y1 cell line is more than -4. In addition, in test [4], the GI50 is 53.7 µM.

As to `O=C1[C@H](Cc2c[nH]c3ccccc23)N(Cc2ccccc2)C(=O)[C@@H]2CCCN12`, the IC50 was more than 100 µM in [1]; more than 100 µM in the test on Breast carcinoma cell; more than 100 µM with Colon cell; more than 100 µM in the test with CNS cell; more than 100 µM in the test on Ovarian carcinoma cell; 85.1 µM in test [3]. Besides, the IC50 in the test with Melanoma cell, in the test with Prostate cell and in the test with Renal cell was more than 100 µM throughout. The same compound showed a TGI in [5] of more than -4. Besides, the LC50 with 3Y1 cell line is more than -4. Besides, the GI50 in test [4] was 97.7 µM.
